ChEMBL document CHEMBL1137994, “Bis[3-(4'-substituted phenyl)prop-2-ene]disulfides as a new class of antihyperlipidemic compounds” (2004)

Legend:
Rattus norvegicus [1] = experiment: Aspartate transferase (GOT) enzyme level in serum upon single dose administration was determined as measure of hepatotoxicity; Normal range = 46-81 IU; format: functional
Outline: (§1)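 Oral dosing of the compounds as aqueous suspensions, given either as a single dose or as five doses. Hepatotoxicity was assessed from serum alanine transferase and aspartate transferase (IU) and alkaline phosphatase (KA units). Each marker was set against the normal ranges listed.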

[2] = target: T1, 3-hydroxy-3-methylglutaryl-coenzyme A reductase (Rattus norvegicus) (UniProt P51639); experiment: Percent decrease in HMG-CoA reductase activity in rat
T1 sequence (whole entry): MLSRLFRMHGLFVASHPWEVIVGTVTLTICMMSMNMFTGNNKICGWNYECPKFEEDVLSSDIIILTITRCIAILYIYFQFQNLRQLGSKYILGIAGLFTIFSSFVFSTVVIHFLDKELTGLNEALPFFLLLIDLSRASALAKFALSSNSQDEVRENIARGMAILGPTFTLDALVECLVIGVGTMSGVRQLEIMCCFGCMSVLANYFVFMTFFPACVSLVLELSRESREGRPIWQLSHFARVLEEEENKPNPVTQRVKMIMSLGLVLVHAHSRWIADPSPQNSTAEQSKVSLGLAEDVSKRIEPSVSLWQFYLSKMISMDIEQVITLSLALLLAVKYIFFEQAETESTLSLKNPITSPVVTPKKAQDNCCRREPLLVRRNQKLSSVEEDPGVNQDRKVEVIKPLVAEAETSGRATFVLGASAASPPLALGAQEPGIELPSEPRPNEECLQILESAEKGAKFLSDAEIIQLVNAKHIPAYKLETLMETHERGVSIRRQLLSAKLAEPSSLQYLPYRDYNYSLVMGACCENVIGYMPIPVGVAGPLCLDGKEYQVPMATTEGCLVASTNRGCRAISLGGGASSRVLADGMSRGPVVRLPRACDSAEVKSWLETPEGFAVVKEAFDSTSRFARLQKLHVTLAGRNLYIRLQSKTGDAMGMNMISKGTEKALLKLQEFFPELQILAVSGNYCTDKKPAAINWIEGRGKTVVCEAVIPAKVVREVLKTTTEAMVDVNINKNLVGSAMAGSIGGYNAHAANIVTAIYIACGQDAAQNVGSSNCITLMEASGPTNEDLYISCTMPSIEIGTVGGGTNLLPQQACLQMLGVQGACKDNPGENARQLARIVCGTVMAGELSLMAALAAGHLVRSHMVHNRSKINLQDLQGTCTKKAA
Outline: (§2)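 Male Wistar rats, six per group, received a 5% cholesterol diet for 1 week plus an oral 20 mg/kg bwt dose given as a suspension in water. The experiment was run three times. Hepatic HMG-CoA reductase activity was determined by the Venugopala Rao method and expressed as the HMG-CoA/mevalonate ratio.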

Rattus norvegicus [3] = experiment: Alkaline phosphatase enzyme level upon single dose administration was determined as measure of hepatotoxicity; Normal range = 14-32 KA units; format: functional; outline: as §1
Rattus norvegicus [4] = experiment: Alanine transferase (GPT) enzyme level in serum upon single dose administration was determined as measure of hepatotoxicity; Normal range = 18-30 IU; format: functional; outline: as §1
Rattus norvegicus [5] = experiment: Blood urea nitrogen level in serum upon administration of five doses was determined as measure of nephrotoxicity; Normal range = 5-29 mg/dL; format: functional, organism-based
Outline: (§3)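 Nephrotoxicity was assessed after five doses of compound by measuring serum blood urea nitrogen and creatinine in mg/dL by cited methods. Values are mean ± SE against a normal range.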

Rattus norvegicus [6] = experiment: Weight of serum cholesterol after treatment with compound at 20 mg/kg dose for seven days; format: functional
Outline: (§4)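 Male Wistar rats, six per group, were fed a 5% cholesterol diet for one week while receiving compound at 20 mg/kgbwt orally as a suspension in water. Serum was separated, and about 1 g of liver, washed in ice-cold 0.85% NaCl, was taken for lipids. Cholesterol was measured by the Zlatkis method and liver triglyceride by the Van Handel–Zilversmit method. The run was repeated three times; values are mean ± SE.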

Rattus norvegicus [7] = experiment: Alanine transferase (GPT) enzyme level in serum upon administration of five doses was determined as measure of hepatotoxicity; Normal range = 18-30 IU; format: functional; outline: as §1
Rattus norvegicus [8] = experiment: Blood urea nitrogen level in serum upon single dose administration was determined as measure of nephrotoxicity; Normal range = 5-29 mg/dL; format: functional, organism-based
Outline: (§5)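 Nephrotoxicity was assessed after a single dose of compound by measuring serum blood urea nitrogen and creatinine in mg/dL by cited methods. Values are mean ± SE against a normal range.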

Rattus norvegicus [9] = experiment: Creatinine level in serum upon administration of five doses was determined as measure of nephrotoxicity; Normal range = 0.20-0.80 mg/dL; format: functional, organism-based; outline: as §3
Rattus norvegicus [10] = experiment: Creatinine level in serum upon single dose administration was determined as measure of nephrotoxicity; Normal range = 0.20-0.80 mg/dL; format: functional, organism-based; outline: as §5
[11] = target: T1, 3-hydroxy-3-methylglutaryl-coenzyme A reductase (Rattus norvegicus); experiment: Ratio of HMG-CoA reductase to mevalinate; outline: as §2
Rattus norvegicus [12] = experiment: Weight of triglyceride in liver wet tissue after treatment with compound at 20 mg/kg dose for seven days; format: functional; outline: as §4
Rattus norvegicus [13] = experiment: Percent decrease in weight of cholesterol in liver wet tissue after treatment with compound at 20 mg/kg dose for seven days; format: functional
Outline: (§6)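 Male Wistar rats, six per group, were fed a 5% cholesterol diet for 1 week. They were dosed orally at the same time with 20 mg/kg bwt as a suspension in water, and the experiment was run three times. Serum and liver cholesterol were measured by the Zlatkis method, and liver triglyceride by the Van Handel–Zilversmit method, on about 1 g of saline-washed tissue.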

Rattus norvegicus [14] = experiment: Alkaline phosphatase enzyme level in serum upon administration of five doses was determined as measure of hepatotoxicity; Normal range = 14-32 KA units; format: functional; outline: as §1
Rattus norvegicus [15] = experiment: Aspartate transferase (GOT) enzyme level in serum upon administration of five doses was determined as measure of hepatotoxicity; Normal range = 46-81 IU; format: functional; outline: as §1
Rattus norvegicus [16] = experiment: Percent decrease in weight of triglyceride in liver wet tissue after treatment with compound at 20 mg/kg dose for seven days; format: functional; outline: as §6
Rattus norvegicus [17] = experiment: Percent decrease in weight of serum cholesterol after treatment with compound at 20 mg/kg dose for seven days; format: functional; outline: as §6
Rattus norvegicus [18] = experiment: Weight of cholesterol in liver wet tissue after treatment with compound at 20 mg/kg dose for seven days; format: functional; outline: as §4
Rattus norvegicus [19] = experiment: Alkaline phosphatase enzyme level in serum upon single dose administration was determined as measure of hepatotoxicity; Normal range = 14-32 KA units; format: functional; outline: as §1

SMILES	Activity (Rattus norvegicus [1])	Decrease [2]	Activity (Rattus norvegicus [3])	Activity (Rattus norvegicus [4])	Level (Rattus norvegicus [5])	Weight (Rattus norvegicus [6])	Activity (Rattus norvegicus [7])	Level (Rattus norvegicus [8])	Level (Rattus norvegicus [9])	Level (Rattus norvegicus [10])	Ratio [11]	Weight (Rattus norvegicus [12])	Decrease (Rattus norvegicus [13])	Activity (Rattus norvegicus [14])	Activity (Rattus norvegicus [15])	Decrease (Rattus norvegicus [16])	Decrease (Rattus norvegicus [17])	Weight (Rattus norvegicus [18])	Activity (Rattus norvegicus [19])
COc1ccc(/C=C/CSSC/C=C/c2ccc(OC)cc2)cc1	49 IU	3.69%	45.6 KA Units	26.5 IU	8.48 mg/dL	61.95 mg/dL	23 IU	7.43 mg/dL	0.49 mg/dL	0.59 mg/dL	1.68	14.8 mg/g	1.2%	25.2 KA Units	29.5 IU	4.91%	2.05%	4.9 mg/g	
O=C(O)c1ccc(/C=C/CSSC/C=C/c2ccc(C(=O)O)cc2)cc1	53 IU	24.2%		25 IU	17.4 mg/dL	58.82 mg/dL	28 IU	20.2 mg/dL	0.7 mg/dL	0.61 mg/dL	2.02	14.3 mg/g	13.3%	32.8 KA Units	56 IU	8.28%	7.01%	4.3 mg/g	31 KA Units
O=[N+]([O-])c1ccc(/C=C/CSSC/C=C/c2ccc([N+](=O)[O-])cc2)cc1	51 IU	55.7%		21 IU	6.48 mg/dL	44.15 mg/dL	15.5 IU	7.65 mg/dL	0.8 mg/dL	0.4 mg/dL	2.53	14.8 mg/g	36.5%	48 KA Units	49 IU	9.21%	30.2%	3.15 mg/g	29.5 KA Units
CC[C@H](C)C(=O)O[C@H]1C[C@@H](C)C=C2C=C[C@H](C)[C@H](CC[C@@H]3C[C@@H](O)CC(=O)O3)[C@H]21 [LOVASTATIN]		35.4%				43.5 mg/dL					2.2	9.86 mg/g	42.3%			36.91%	31.2%	2.84 mg/g	
C=CCS[S+]([O-])CC=C (stereo unspecified) [ALLICIN]		27.6%				50.25 mg/dL					2.07	9.44 mg/g	27.6%			39.6%	20.5%	3.59 mg/g	
Nc1ccc(/C=C/CSSC/C=C/c2ccc(N)cc2)cc1	51.5 IU	7.5%		26.5 IU	14.6 mg/dL	59.76 mg/dL	21 IU	13 mg/dL	0.84 mg/dL	0.55 mg/dL	1.74	14.6 mg/g	3.13%	46.9 KA Units	37 IU	6.71%	5.5%	4.81 mg/g	40.6 KA Units
C(=C\c1ccccc1)/CSSC/C=C/c1ccccc1	51 IU	5.9%		17.5 IU	7.37 mg/dL	60.95 mg/dL	27 IU	12.4 mg/dL	0.57 mg/dL	0.58 mg/dL	1.72	14.2 mg/g	2%	33.6 KA Units	39 IU	4.9%	3.63%	4.86 mg/g	34 KA Units
